Calls of active or inactive are those of the source.
Key:
NIH3T3 = assay: Cytotoxicity against mouse NIH/3T3 cells after 96 hrs by SRB assay; type: cell-based; conditions: NIH3T3, 96 h
Outline: (§1)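 Sulforhodamine B colorimetric assay after 96 h of treatment. EC50 values in µM are averaged from three independent experiments, each run in triplicate, with a 95% confidence interval. The assay cut-off is 30 µM.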

MCF7 = assay: Cytotoxicity against human MCF7 cells after 96 hrs by SRB assay; type: functional, cell-based; conditions: MCF7, 96 h; outline: as §1
HT-29 = assay: Cytotoxicity against human HT-29 cells after 96 hrs by SRB assay; type: functional, cell-based; conditions: HT-29, 96 h; outline: as §1
A2780 [1] = assay: Cytotoxicity against human A2780 cells after 96 hrs by SRB assay; type: functional, cell-based; conditions: A2780, 96 h; outline: as §1
SW-1736 = assay: Cytotoxicity against human SW1736 cells after 96 hrs by SRB assay; type: functional, cell-based; conditions: SW-1736, 96 h; outline: as §1
FaDu = assay: Cytotoxicity against human FADU cells after 96 hrs by SRB assay; type: functional, cell-based; outline: as §1
[2] = Drug uptake in mitochondria of human A2780 cells at 200 nM after 24 hrs by rhodamine 123 staining based fluorescence microscopy; type: ADME; conditions: a2780, 24 h, 0.2 µM
Outline: (§2)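 A2780 ovarian carcinoma cells were incubated 24 h with 200 nM compound, then double-stained with rhodamine 123 (mitochondria, green) and Hoechst 33342 (nuclei). Fluorescence microscopy localized the compound's own red fluorescence by overlay with the rhodamine 123 and Hoechst channels. Bright-field images were also taken.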

[3] = Drug uptake in nucleus of human A2780 cells at 200 nM after 24 hrs by rhodamine 123 staining based fluorescence microscopy; type: ADME, subcellular; conditions: a2780, 24 h, 0.2 µM; outline: as §2
A2780 [4] = assay: Induction of apoptosis in human A2780 cells assessed as crescent-shaped nuclei at 200 nM after 24 hrs by Hoechst 33342 staining based fluorescence microscopy; type: functional, cell-based
A2780 [5] = assay: Induction of apoptosis in human A2780 cells assessed as incipient membrane blebbing at 200 nM after 24 hrs; type: functional, cell-based

| SMILES | EC50 (NIH3T3) [µM] | EC50 (MCF7) [µM] | EC50 (HT-29) [µM] | EC50 (A2780 [1]) [µM] | EC50 (SW-1736) [µM] | EC50 (FaDu) [µM] | Drug uptake [2] | Drug uptake [3] | Activity (A2780 [4]) | Activity (A2780 [5]) |
| --- | --- | --- | --- | --- | --- | --- | --- | --- | --- | --- |
| CCN(CC)c1ccc2c(-c3ccccc3C(=O)O[C@H]3CC[C@]4(C)[C@H]5C(=O)C=C6[C@@H]7C[C@@](C)(C(=O)OC)CC[C@]7(C)CC[C@@]6(C)[C@]5(C)CC[C@H]4C3(C)C)c3ccc(=[N+](CC)CC)cc-3oc2c1 | 0.2 | 0.18 | 0.15 | 0.08 | 0.15 | 0.19 |  |  |  |  |
| CCN(CC)c1ccc2c(-c3ccccc3C(=O)O[C@H]3CC[C@]4(C)[C@H]5CC=C6[C@@H]7[C@@H](C)[C@H](C)CC[C@]7(C(=O)NCc7ccccc7)CC[C@@]6(C)[C@]5(C)CC[C@H]4C3(C)C)c3ccc(=[N+](CC)CC)cc-3oc2c1 | 0.37 | 0.3 | 0.45 | 0.34 | 0.24 | 0.44 |  |  |  |  |
| CCN(CC)c1ccc2c(-c3ccccc3C(=O)O[C@H]3CC[C@]4(C)[C@H]5CC=C6[C@@H]7[C@@H](C)[C@H](C)CC[C@]7(C(=O)OCc7ccccc7)CC[C@@]6(C)[C@]5(C)CC[C@H]4C3(C)C)c3ccc(=[N+](CC)CC)cc-3oc2c1 | 15.4 | 13.8 | 11.4 | 10.1 | 12.7 | 15.8 |  |  |  |  |
| C=C(C)[C@@H]1CC[C@]2(C(=O)NCc3ccccc3)CC[C@]3(C)[C@H](CC[C@@H]4[C@@]5(C)CC[C@H](OC(=O)c6ccccc6-c6c7ccc(=[N+](CC)CC)cc-7oc7cc(N(CC)CC)ccc67)C(C)(C)[C@@H]5CC[C@]43C)[C@H]12 | 0.54 | 0.47 | 0.53 | 0.31 | 0.45 | 0.54 |  |  |  |  |
| CCN(CC)c1ccc2c(-c3ccccc3C(=O)O[C@H]3CC[C@]4(C)[C@H]5CC=C6[C@@H]7[C@@H](C)[C@H](C)CC[C@]7(C(=O)OC)CC[C@@]6(C)[C@]5(C)CC[C@H]4C3(C)C)c3ccc(=[N+](CC)CC)cc-3oc2c1 | 1.84 | 1.83 | 1.85 | 1.75 | 1.72 | 1.96 |  |  |  |  |
| C=C(C)[C@@H]1CC[C@]2(C(=O)OC)CC[C@]3(C)[C@H](CC[C@@H]4[C@@]5(C)CC[C@H](OC(=O)c6ccccc6-c6c7ccc(=[N+](CC)CC)cc-7oc7cc(N(CC)CC)ccc67)C(C)(C)[C@@H]5CC[C@]43C)[C@H]12 | 1.77 | 0.81 | 0.61 | 0.42 | 0.74 | 1.29 |  |  |  |  |
| CCN(CC)c1ccc2c(-c3ccccc3C(=O)O[C@H]3CC[C@]4(C)[C@H]5CC=C6[C@@H]7CC(C)(C)CC[C@]7(C(=O)NCc7ccccc7)CC[C@@]6(C)[C@]5(C)CC[C@H]4C3(C)C)c3ccc(=[N+](CC)CC)cc-3oc2c1 | 0.4 | 0.36 | 0.46 | 0.32 | 0.27 | 0.5 |  |  |  |  |
| CCN(CC)c1ccc2c(-c3ccccc3C(=O)O[C@H]3CC[C@]4(C)[C@H]5C(=O)C=C6[C@@H]7C[C@@](C)(C(=O)OCc8ccccc8)CC[C@]7(C)CC[C@@]6(C)[C@]5(C)CC[C@H]4C3(C)C)c3ccc(=[N+](CC)CC)cc-3oc2c1 | 1.28 | 1.47 | 1.42 | 0.9 | 1.13 | 1.54 |  |  |  |  |
| C=C(C)[C@@H]1CC[C@]2(C(=O)OCc3ccccc3)CC[C@]3(C)[C@H](CC[C@@H]4[C@@]5(C)CC[C@H](OC(=O)c6ccccc6-c6c7ccc(=[N+](CC)CC)cc-7oc7cc(N(CC)CC)ccc67)C(C)(C)[C@@H]5CC[C@]43C)[C@H]12 | 8.04 | 5.05 | 5.33 | 3.36 | 6.43 | 7.59 |  |  |  |  |
| CCN(CC)c1ccc2c(-c3ccccc3C(=O)O[C@H]3CC[C@]4(C)[C@H]5CC=C6[C@@H]7CC(C)(C)CC[C@]7(C(=O)OC)CC[C@@]6(C)[C@]5(C)CC[C@H]4C3(C)C)c3ccc(=[N+](CC)CC)cc-3oc2c1 | 2.63 | 2.31 | 2.75 | 1.14 | 1.76 | 1.99 |  |  |  |  |
| CCN(CC)c1ccc2c(-c3ccccc3C(=O)O[C@H]3CC[C@]4(C)[C@H]5C(=O)C=C6[C@@H]7C[C@@](C)(C(=O)NCc8ccccc8)CC[C@]7(C)CC[C@@]6(C)[C@]5(C)CC[C@H]4C3(C)C)c3ccc(=[N+](CC)CC)cc-3oc2c1.[Cl-] | 0.08 | 0.04 | 0.06 | 0.02 | 0.04 | 0.06 | Active | Not Active | Active | Active |
| CCN(CC)c1ccc2c(-c3ccccc3C(=O)O[C@H]3CC[C@]4(C)[C@H]5CC=C6[C@@H]7CC(C)(C)CC[C@]7(C(=O)OCc7ccccc7)CC[C@@]6(C)[C@]5(C)CC[C@H]4C3(C)C)c3ccc(=[N+](CC)CC)cc-3oc2c1 | 11.2 | 9.4 | 8.9 | 3.35 | 9.05 | 9.12 |  |  |  |  |
